From PubChem
CRFBP-R2 agonist: agonists of CRF-BP/CRF-R2 complex, primary screen, cell-based, HEK293, calcium dye fluorescence, uHTS. AID 588473, 2011. CRF-binding protein / CRF receptor 2 complex (human). activation, % at 13.2 µM. 350,000 compounds, 0.46% hits. calcium dye fluorescence (FLIPR); percent of saturating CRF peptide response;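 active = activation of at least 50%, plus an integration ratio under a set limit after plate pattern correction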;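 note: plate controls were neutral control wells without compound for no effect and CRF at EC100 for full effect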
CRFBP-R2 block: antagonists of CRF-BP/CRF-R2 complex, primary screen, cell-based, HEK293, calcium dye fluorescence, uHTS; CRF-induced calcium fluorescence; 350,000 compounds, 0.59% hits; inhibition, % at 11.8 µM;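 active = inhibition of the ligand-induced calcium signal above about 50% at the single tested concentration, limit read from the data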
Tn6 DDE FP: inhibitors of Tn6 peptide binding to fibrin DD(E), primary screen, biochemical, fluorescence polarization, human fibrin, Tn6 probe; Fibrin DD(E) TRITC-Tn6 fluorescence polarization displacement; 370,000 compounds, 0.21% hits; inhibition, % at 8.3 µM; AID 720509, 2013; Fibrinogen beta chain (Homo sapiens), P02675;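 active = inhibition above a per-campaign cutoff: mean of compounds within control limits plus 3 SD, cut at about 15% in these data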;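 note: 0% = median of all compound wells on the plate and 100% = blocking peptide control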
Target sequence (P02675 whole entry, looked up): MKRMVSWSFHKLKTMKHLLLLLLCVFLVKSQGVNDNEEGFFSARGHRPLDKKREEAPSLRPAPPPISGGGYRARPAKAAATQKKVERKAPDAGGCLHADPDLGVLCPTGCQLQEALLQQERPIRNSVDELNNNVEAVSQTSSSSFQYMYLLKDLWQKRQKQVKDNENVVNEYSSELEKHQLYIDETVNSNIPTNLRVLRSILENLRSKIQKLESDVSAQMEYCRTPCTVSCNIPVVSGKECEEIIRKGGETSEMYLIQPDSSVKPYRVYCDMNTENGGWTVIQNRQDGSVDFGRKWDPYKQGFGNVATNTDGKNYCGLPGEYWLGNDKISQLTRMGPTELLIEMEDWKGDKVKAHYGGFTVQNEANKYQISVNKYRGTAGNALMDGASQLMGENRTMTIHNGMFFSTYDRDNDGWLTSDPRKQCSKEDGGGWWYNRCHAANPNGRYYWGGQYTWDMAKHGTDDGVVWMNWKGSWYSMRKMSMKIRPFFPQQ
Tn7 DDE FP: inhibitors of Tn7 peptide binding to fibrin DD(E), primary screen, biochemical, fluorescence polarization, human fibrin, Tn7 probe. Fibrinogen beta chain (Homo sapiens), P02675. FP displacement of FITC-Tn7 peptide from fibrin DD(E); 0% = median of compound wells per plate. inhibition, % at 8.3 µM. 370,000 compounds, 0.13% hits;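 active = inhibition above the mean of compounds falling within the control limits plus 3 SD of them, cut at about 14% in these data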;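 note: 0% = plate median of compound wells and 100% = 10 µM Aha-Tn7 peptide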
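Measure: % inhibition scaled between sample-field median and high-control FP; Test system: human fibrin DD(E); Quantity: 2 µM final DD(E) protein; Doses: one dose, 8.3 µM nominal; Schedule: compound with protein 10 min, then 3 h after probe, room temperature; Detection: fluorescence polarization; Medium: Tris buffer with calcium and detergent, pH 7.8.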
DDE Tn7 confirm: inhibitors of Tn7 peptide binding to fibrin DD(E), confirmation, biochemical, fluorescence polarization, human fibrin, Tn7 probe; shares compounds with Tn7 DDE FP; FP displacement of TRITC-Tn7 peptide from DD(E); 0% set at plate's compound-well median; inhibition, % at 8.3 µM; 460 compounds, 5% hits;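 active = inhibition above the campaign cutoff, the mean of compounds within control limits plus 3 SD, cut at about 14% in these data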;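 note: 100% = median FP of high control wells holding Aha-Tn7 inhibitor peptide; displacers lower polarization since freed probe rises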
DDE Tn7 FP ctr: counter-screen hit for Tn7 peptide-fibrin DD(E) binding disruption; TRITC-Tn7 probe displacement, fluorescence polarization; inhibition, % at 8.3 µM; 460 compounds, 3% hits; shares compounds with Tn7 DDE FP;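 active = inhibition above the cutoff, the mean of compounds lying between the control bounds plus 3 SD of those compounds, cut at about 17% in these data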;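 note: 0% = median of compound sample wells and 100% = excess unlabeled Aha-Tn7 peptide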
Tn6 DDE ctr: counter-screen hit for Tn6 peptide-fibrin DD(E) binding disruption. inhibition, % at 8.3 µM. shares compounds with Tn6 DDE FP. 680 compounds, 2% hits. TRITC-Tn6 fluorescence polarization displacement; 0% = median of compound wells, not DMSO;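 active = inhibition above the mean of test compounds lying between the control limits plus 3 SD of those, cut at about 14% in these data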;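 note: 0% = median of compound wells and 100% = wells with Aha-Tn7 blocking peptide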
DDE Tn6 confirm: inhibitors of Tn6 peptide binding to fibrin DD(E), confirmation, biochemical, fluorescence polarization, human fibrin, Tn6 probe | shares compounds with Tn6 DDE FP | FP displacement of TRITC-Tn6 peptide from DD(E); 0% = per-plate median of test wells | inhibition, % at 8.3 µM | 680 compounds, 10% hits | AID 720631, 2013;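 active = inhibition above the mean of compounds lying within the control limits plus 3 SD, cut at about 16% in these data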;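 note: 100% = high control wells holding a competing inhibitor peptide at 10 µM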
An asterisk follows results filed as active. An excerpt weighted towards active compounds, which were near 1.3% of everything screened.

What do the screens show for `CC(=O)N(C1=NCCCS1)c1ccc(Cl)cc1`?
CRFBP-R2 agonist: 0; CRFBP-R2 block: -6; Tn6 DDE FP: -4; Tn7 DDE FP: 1

How did CCOC(=O)C1CCCN(c2ccc([N+](=O)[O-])c3nonc23)C1 (stereo not given) do in these assays?
CRFBP-R2 agonist: 208*; CRFBP-R2 block: -141; Tn6 DDE FP: active; Tn7 DDE FP: 20*; DDE Tn7 confirm: -13; DDE Tn7 FP ctr: 93*; Tn6 DDE ctr: -13; DDE Tn6 confirm: 93*

What do the screens show for `C[C@]12CCC3C(CC[C@H]4C[C@@H](O)CC[C@]34C)C1C[C@@H](O)[C@]2(C)O` (stereo not given in full)?
CRFBP-R2 agonist: -2; CRFBP-R2 block: -7; Tn6 DDE FP: -8; Tn7 DDE FP: -5

How did Cc1ccc(/C=C2\C(=O)NC(=S)N(c3ccccc3F)C2=O)s1 do in these assays?
CRFBP-R2 agonist: 0; CRFBP-R2 block: -65; Tn6 DDE FP: 20*; Tn7 DDE FP: 2; Tn6 DDE ctr: -5; DDE Tn6 confirm: -29

What do the screens show for `CN(C)c1ccc(/C=C/c2cc[n+](C)c3ccccc23)cc1`?
CRFBP-R2 agonist: -3; CRFBP-R2 block: 12; Tn6 DDE FP: 30*; Tn7 DDE FP: -4; Tn6 DDE ctr: 8; DDE Tn6 confirm: 11

How did Cc1ccc(/C=C2\C(=O)NC(=S)N(c3ccc(F)cc3)C2=O)s1 do in these assays?
CRFBP-R2 agonist: 4; CRFBP-R2 block: -23; Tn6 DDE FP: 1; Tn7 DDE FP: 3

Results for CCC(C#N)(CC)P(=S)(c1ccccc1)c1ccccc1 ?
CRFBP-R2 agonist: -1; CRFBP-R2 block: -17; Tn6 DDE FP: 16*; Tn7 DDE FP: 6; Tn6 DDE ctr: 0; DDE Tn6 confirm: -1

How did C[C@]12CCC3C(CC[C@H]4C[C@@H](O)CC[C@]34C)C1CC[C@@]2(O)C(F)(F)F (stereo not given in full) do in these assays?
Tn6 DDE FP: 16*; Tn7 DDE FP: 3; Tn6 DDE ctr: 4; DDE Tn6 confirm: 4

Results for CC1CCCN(c2ccc(C(=O)N3CCC4(CC3)OCCO4)cc2[N+](=O)[O-])C1 (stereo not given) ?
CRFBP-R2 agonist: -2; CRFBP-R2 block: -2; Tn6 DDE FP: -3; Tn7 DDE FP: 6

Results for C[C@H]1CN([C@@H](C)CO)C(=O)CCCn2nncc2CO[C@@H]1CN(C)C(=O)Oc1ccccc1 ?
CRFBP-R2 agonist: 0; CRFBP-R2 block: 5; Tn6 DDE FP: 5; Tn7 DDE FP: -1

Results for COC1C(C)OC(OC2CC(C)(O)Cc3cc4c(c(O)c32)C(=O)c2c(O)cc3c(c2C4=O)OC2OC3(C)C(O)C(N(C)C)C2O)C(OC)C1(C)OC (stereo not given) ?
CRFBP-R2 agonist: 198*; CRFBP-R2 block: -202; Tn6 DDE FP: 88*; Tn7 DDE FP: 14*; DDE Tn7 confirm: -19; DDE Tn7 FP ctr: 54*; Tn6 DDE ctr: -19; DDE Tn6 confirm: 54*

Results for Cc1ccccc1NC(=NCCCN1CC1)Nc1ccccc1C ?
CRFBP-R2 agonist: 0; CRFBP-R2 block: -31; Tn6 DDE FP: 2; Tn7 DDE FP: 3
